The values below come from the RNAGym collection of RNA variant scans (doi:10.1002/anie.201605470).

B1: Osa-1-4 twister ribozyme (parent)
chain: CCGCCUAACACUGCCAAUGCCGGUCCCAAGCCCGGAUAAAAGUGGAGGGGGCGG

In the data set the parent is B1. Kind of data set: self-cleavage, relative activity (ratio to wild type); higher = more cleavage; co-transcriptional. An outline of the steps:
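The 48 positions downstream of the cleavage site in a 54-nucleotide Oryza sativa twister ribozyme template were synthesised at 97 % wild-type base and 1 % of each other base. The template was transcribed in vitro at 37 °C for 2 h, with self-cleavage allowed during transcription. Reads with or without upstream sequence after deep sequencing marked cleavage status, and relative activity is fraction cleaved normalised to wild type.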
For the variant A16U G47A, the self-cleavage turned out to be 0.24.
With A16U G47C, the self-cleavage is 0.08.
For A16U G13U, the self-cleavage stood at 0.02.
The value for A16U G13A was 0.09.
In the case of A16U G13C, the self-cleavage amounted to 0.02.
As for A16U G53U, the figure is 0.4; as for A16U G53C, 0.1.
As for A16U G53A, the figure is 0.85; as for A16G A28C, 1.
As for A16G A28U, the figure is 0.92; as for A16G A28G, 0.6; as for A16G U24A, 0.48.
As to A16G U24G, the self-cleavage was determined as 0.04.
The value for A16G U24C was 0.58; that for A16G C21A was 0.8; that for A16G C21U was 0.98.
As to A16G C21G, the self-cleavage turned out to be 0.12.
The value for A17C A46U was 0.05; that for A17C A46G was 0.05.
The value for A17C A46C was 0.05.
For the variant A16G A17U, the self-cleavage turned out to be 0.94.
For A16G A17C, the self-cleavage amounted to 0.91.
As for A16G A17G, the figure is 0.92; as for A17C C20G, 0.1.
As for A17C C20U, the figure is 0.78; as for A17C C20A, 0.58.
The value for A16U A39U was 0.87; that for A16U A39G was 0.4; that for A16U A39C was 0.93.
A16G A29G: the self-cleavage turned out to be 0.39.
The value for A16G A29U was 0.27.
As to A16G A29C, the self-cleavage is 0.08.
As for A16U U24G, the figure is 0.02; as for A16U U24A, 0.15; as for A16U U24C, 0.29.
Take A16U: the self-cleavage came out at 0.97.
A16U G19C: the self-cleavage is 0.09.
With A16U G19U, the self-cleavage worked out at 0.26.
As to A16U G19A, the self-cleavage is 0.89.
The value for A16G G44C was 0.96.
Turning to A16G G44U, the self-cleavage turned out to be 0.95.
As to A16G G44A, the self-cleavage was found to be 0.96.
Regarding A16G G34U, the self-cleavage is 0.82.
As for A16G G34A, the figure is 0.84; as for A16G G34C, 0.74.
The value for A16G G23A was 0.68; that for A16G G23U was 0.14; that for A16G G23C was 0.09.
Take A17C C14U: the self-cleavage was determined as 0.64.
As for A17C C14G, the figure is 0.25; as for A17C C14A, 0.1.
Turning to A17C C25G, the self-cleavage was 0.03.
Turning to A17C C25U, the self-cleavage amounted to 0.18.
The value for A17C C25A was 0.04; that for A16G C52U was 0.99.
As for A16G C52G, the figure is 1.
A16G C52A: the self-cleavage stood at 0.97.
The value for A16G A39C was 1.01.
As for A16G A39G, the figure is 0.9.
The value for A16G A39U was 0.97.
Consider A16G C31A, for which the self-cleavage came out at 0.03.
For A16G C31G, the self-cleavage is 0.16.
Regarding A16G C31U, the self-cleavage amounted to 0.94.
For A16G G22C, the self-cleavage stood at 0.19.
The value for A16G G22U was 0.82.
The value for A16G G22A was 1; that for A16G G54U was 0.93.
The value for A16G G54C was 0.99; that for A16G G54A was 0.98.
Regarding A17C, the self-cleavage was 0.76.
Take A16U U37G: the self-cleavage was determined as 1.
The value for A16U U37C was 1.06; that for A16U U37A was 0.83; that for A16U C31A was 0.03.
With A16U C31U, the self-cleavage was determined as 0.74.
The value for A16U C31G was 0.07.
The value for A17C C9U was 0.1; that for A17C C9G was 0.12; that for A17C C9A was 0.08.
As for A17C A36C, the figure is 0.21; as for A17C A36U, 0.66; as for A17C A36G, 0.75.
Turning to A17C C27G, the self-cleavage came to 0.03.
As for A17C C27A, the self-cleavage came out at 0.06.
Turning to A17C C27U, the self-cleavage came to 0.06.
The value for A16U G23C was 0.06; that for A16U G23A was 0.49.
As for A16U G23U, the figure is 0.09.
The value for A16U G48U was 0.06; that for A16U G48A was 0.08; that for A16U G48C was 0.07.
As to A16U C11G, the self-cleavage stood at 0.55.
As for A16U C11A, the figure is 0.64; as for A16U C11U, 0.8; as for A16U G54A, 0.93.
The value for A16U G54C was 0.88.
With A16U G54U, the self-cleavage was determined as 0.94.
Regarding A17C C26U, the self-cleavage came to 0.19.
As for A17C C26A, the figure is 0.03.
As for A17C C26G, the self-cleavage came to 0.07.
As for A16G G48A, the self-cleavage turned out to be 0.18.
In the case of A16G G48C, the self-cleavage came out at 0.15.
As for A16G G48U, the figure is 0.1; as for A16G G51A, 0.82; as for A16G G51C, 0.22.
As for A16G G51U, the figure is 0.46.
As for A17C A39C, the figure is 0.52; as for A17C A39U, 0.73; as for A17C A39G, 0.86.
For the variant A16G C26U, the self-cleavage turned out to be 0.93.
In the case of A16G C26G, the self-cleavage was 0.13.
As for A16G C26A, the figure is 0.08.
Turning to A16G U18G, the self-cleavage amounted to 0.83.
With A16G U18A, the self-cleavage amounted to 0.92.
Consider A16G U18C, for which the self-cleavage was determined as 0.97.
As to A16G C32G, the self-cleavage stood at 0.19.
The value for A16G C32A was 0.08; that for A16G C32U was 0.09.
For the variant A16G U37C, the self-cleavage was 1.03.
For the variant A16G U37A, the self-cleavage is 0.87.
As for A16G U37G, the figure is 1.02; as for A17C A29C, 0.03.
Regarding A17C A29G, the self-cleavage is 0.05.
The value for A17C A29U was 0.04; that for A16U G35A was 0.76; that for A16U G35C was 0.17.
Take A16U G35U: the self-cleavage was 0.82.
The value for A16G G13A was 0.2; that for A16G G13C was 0.02.
On to A16G G13U, for which the self-cleavage turned out to be 0.04.
The value for A16U A40C was 0.07; that for A16U A40U was 0.55.
Regarding A16U A40G, the self-cleavage was 0.38.
As for A17C C11U, the figure is 0.14; as for A17C C11A, 0.06; as for A17C C11G, 0.05.
For A16U A46C, the self-cleavage amounted to 0.07.
The value for A16U A46G was 0.05; that for A16U A46U was 0.05; that for A16U A8U was 0.35.
As for A16U A8C, the figure is 0.06; as for A16U A8G, 0.62.
As to A16U C25A, the self-cleavage worked out at 0.11.
Consider A16U C25U, for which the self-cleavage was determined as 0.84.
As for A16U C25G, the figure is 0.08.
A16U U43C: the self-cleavage was found to be 0.36.
On to A16U U43G, for which the self-cleavage was 0.33.
The value for A16U U43A was 0.85.
The value for A17C C15G was 0.64; that for A17C C15A was 0.7.
The value for A17C C15U was 0.77.
Regarding A16U A17G, the self-cleavage stood at 0.96.
The value for A16U A17C was 0.94; that for A16U A17U was 1.01.
As for A16G C33G, the self-cleavage came to 0.08.
The value for A16G C33A was 0.26.
The value for A16G C33U was 0.87; that for A16U A29C was 0.04.
For A16U A29U, the self-cleavage worked out at 0.11.
Regarding A16U A29G, the self-cleavage amounted to 0.18.
The value for A16U G51C was 0.16; that for A16U G51U was 0.39.
As for A16U G51A, the figure is 0.64; as for A16G A7U, 0.13; as for A16U C26U, 0.9.
The value for A16U C26G was 0.11; that for A16U C26A was 0.03.
